These results are taken from ChEMBL document CHEMBL1147827, “A pyrimidine-pyrazolone nucleoside chimera with potent in vitro anti-orthopoxvirus activity” (Bioorg Med Chem Lett, 2006).

Assay [1] relates to Cowpox virus. Description: Antiviral activity against Cowpox virus Brighton in HFF cells assessed as reduction in cytopathogenicity. Type of assay: functional, organism-based. (Cytopathic effects are the visible damage that an infection or toxin causes in cultured cells.)
Another assay concerns HFF. Put plainly: Cytotoxicity against human HFF cells by neutral red uptake. Type of assay: functional. Summed up: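 Uninfected HFF cells in 96-well plates were exposed to various drug concentrations for 7 days, then stained with neutral red.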
The next assay deals with Vaccinia virus. Description: Antiviral activity against Vaccinia virus Copenhagen in HFF cells assessed as reduction in plaque formation. The class given is functional, organism-based. Conditions: Orthopoxvirus vaccinia.
The test system of assay [2] is Cowpox virus. Put plainly: Antiviral activity against Cowpox virus Brighton in HFF cells assessed as reduction in plaque formation. The class given is functional, organism-based.

As usually defined, the EC50 is the midpoint of the concentration-response curve. By CC50 is commonly meant the concentration giving 50% cytotoxicity. Lower therefore signals greater toxicity to the cells.

As for `Nc1ccn(C[C@@H](CO)OCP(=O)(O)O)c(=O)n1` [CIDOFOVIR], the 50% effective concentration (EC50) with Cowpox virus [1] was determined as 7.1 µM; in the assay with Vaccinia virus, 20 µM. Also, the half-maximal cytotoxic concentration (CC50) in the assay on HFF is above 317 µM.
Consider `CC(=O)OC[C@H]1O[C@@H](n2cc(/C=C3\C(=O)N(c4ccccc4)N=C3C)c(=O)[nH]c2=O)C[C@@H]1OC(C)=O`, for which the EC50 in the assay on Cowpox virus [1] came out at 33.7 µM; in the assay on Vaccinia virus it was 56 µM; with Cowpox virus [2], 48 µM. The same compound registered a CC50 in the assay with HFF above 252 µM.
